Compounds with a hit are over-represented: about 5.8% of the library has one in this group of screens.
Pf Dd2 growth: inhibitors of Plasmodium falciparum Dd2 growth; P. falciparum Dd2 growth, SYBR Green, 72 h; stronger effect = lower value; activity change, % at 10 µM; 94,000 tested, 2.3% active; in the data active means activity change below about -80%; inconclusive means no clear call, values can overlap the other calls
T cruzi growth-1: inhibitors of T. cruzi proliferation | T. cruzi beta-gal in NIH3T3, GalScreen luminescence, 90 h | inhibition, % at 8.34 µM | 77,000 tested, 5.9% active;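 active means mean inhibition above about 93%, with at least 55% of replicates each passing it, limit read from the data, passing the limit was not always enough; inconclusive means only one of those two conditions holds; inactive means neither condition holds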
IDH1 mut inh: inhibitors of human IDH1 R132H; inhibition, % at 10 µM; AID 624101; O75874; 70,000 tested, 0.18% active; IDH1 R132H reductase, diaphorase/resazurin fluorescence, 60 min; in the data active means inhibition above about 34%; inconclusive means no clear call, values can overlap the other calls; inactive means below about 11%
KDM4C inh: blocks human GASC-1 (KDM4C) demethylase activity; 96,000 tested, 0.15% active; inhibition, % at 12.5 µM; Q9H3R0; GST-KDM4C 2-372, H3K9me3 peptide, LANCE TR-FRET;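 active means mean replicate inhibition above about 25%, with at least 55% of replicates also reaching it, limit read from the data, passing the limit was not always enough; inconclusive means only one of those two conditions met; inactive means neither condition met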
Target sequence (Q9H3R0 2-372 limits assumed): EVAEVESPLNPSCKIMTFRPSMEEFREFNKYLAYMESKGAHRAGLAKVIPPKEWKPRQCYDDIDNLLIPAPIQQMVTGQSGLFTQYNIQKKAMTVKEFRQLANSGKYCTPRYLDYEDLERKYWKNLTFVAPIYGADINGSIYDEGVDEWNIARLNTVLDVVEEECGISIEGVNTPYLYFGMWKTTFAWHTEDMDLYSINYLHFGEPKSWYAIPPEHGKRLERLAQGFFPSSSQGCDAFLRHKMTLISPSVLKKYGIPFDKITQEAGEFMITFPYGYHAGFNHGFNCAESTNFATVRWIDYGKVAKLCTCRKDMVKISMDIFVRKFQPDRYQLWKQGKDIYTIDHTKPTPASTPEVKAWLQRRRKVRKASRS
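Assay system: GST-GASC-1 enzyme fragment 2-372 | Amount: 10 nM enzyme | Medium: HEPES buffer, pH 7.5, plus ascorbate | Reagent: H3K9me3 peptide substrate, Fe(II), 2-oxoglutarate | Doses: Single-point compound screen | Incubation: 30 min demethylation and 1 h detection at room temperature | Measured by: LANCE TR-FRET, excitation 340 nm, emissions 618 and 671 nm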
T cruzi growth-2: Trypanosoma cruzi proliferation inhibition; shares compounds with T cruzi growth-1; T. cruzi beta-gal in NIH3T3, GalScreen luminescence, 90 h; inhibition, % at 8.35 µM; 5,600 tested, 72% active; AID 651739;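 active means mean replicate inhibition above about 95% and at least 55% of replicates individually reaching it, limit read from the data; inconclusive means only one of the two criteria is met; inactive means neither criterion is met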
T cruzi growth-3: blocks T. cruzi growth in NIH3T3 host cells | shares compounds with T cruzi growth-1 | T. cruzi beta-gal in NIH3T3, GalScreen luminescence, 90 h | inhibition, % at 2.09 µM | 5,600 tested, 21% active | AID 651740;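 active means mean inhibition above about 95%, with at least 55% of replicates also reaching it, limit read from the data; inconclusive means meets just one of the two conditions; inactive means meets neither condition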
NIH3T3 tox: kills mouse NIH/3T3 fibroblasts | shares compounds with T cruzi growth-1 | NIH/3T3 viability, CellTiter-Glo ATP luminescence, 90 h | cytotoxicity (signal decrease), % at 8.35 µM | 5,600 tested, 14% active;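 active means mean signal decrease across replicates above about 35% based on untreated-well scatter, with enough replicates individually passing, limit read from the data; inconclusive means no rule stated though some were filed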
NIH3T3 tox 2: cytotoxicity in mouse NIH/3T3 fibroblasts; 5,600 tested, 56% active; inhibition, % at 24.9 µM; NIH/3T3 viability, CellTiter-Glo ATP luminescence, 90 h; AID 651744; shares compounds with T cruzi growth-1;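 active means mean loss of cell viability signal at or above a set limit, and enough replicates individually reaching it; inconclusive means meets only the mean limit or only the replicate share; inactive means meets neither condition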
Numbers stand for hits; n = inactive; u = inconclusive; x = no result shown; + = active, no number; ! = not active in a repeat.

SMILES	Pf Dd2 growth	T cruzi growth-1	IDH1 mut inh	KDM4C inh	T cruzi growth-2	T cruzi growth-3	NIH3T3 tox	NIH3T3 tox 2
C[C@H](CO)N1C[C@H](C)[C@@H](CN(C)Cc2ccc(C(=O)Nc3ccccc3N)cc2)OCc2cnnn2CCCC1=O	n	110	x	n	106	n	n	u
COc1ccc(C#Cc2ccc([C@H]3[C@@H](CO)N4CCCCN(Cc5ccccc5F)C[C@H]34)cc2)cc1	n	n	x	n	x	x	x	x
c1cc(-c2ccc(C3[C@@H]4CN(Cc5nccs5)C[C@H]3N4)cc2)ccn1 (stereo not given in full)	n	x	x	n	x	x	x	x
COc1ccc(S(=O)(=O)N(C)C[C@H]2Oc3cc(-c4cccc(F)c4)ccc3S(=O)(=O)N([C@H](C)CO)C[C@H]2C)cc1	n	x	n	n	x	x	x	x
Cc1noc(C)c1NC(=O)Nc1ccc2c(c1)C(=O)N([C@@H](C)CO)C[C@H](C)[C@H](CN(C)C(=O)Nc1ccc(C(F)(F)F)cc1)OCCCC[C@H](C)O2	n	109.7	n	n	96.2	n	n	n
Cc1nnc(SCC2=NN(c3nc4ccccc4s3)C(=O)C2)s1	x	x	n	x	x	x	x	x
COc1ccc(NC(=O)Nc2ccc3c(c2)[C@H]2C[C@H](CC(=O)NCc4ccc5c(c4)OCO5)O[C@@H](CO)[C@H]2O3)cc1	n	n	n	n	x	x	x	x
CC(=O)c1ccc(NC(=O)CSc2nnc3c4ccccc4n(C)c3n2)cc1	x	x	n	x	x	x	x	x
O=C(CSc1nnc(-c2ccccc2Cl)o1)c1ccc2c(c1)OCCO2	x	x	n	x	x	x	x	x
C[C@@H]1CN([C@@H](C)CO)S(=O)(=O)c2ccc(C3=CCCCC3)cc2O[C@@H]1CN(C)C(=O)c1ccc(F)cc1	n	114	n	n	107	n	n	98
C[C@H]1CN([C@@H](C)CO)C(=O)c2cccc(NC(=O)C3CCCCC3)c2O[C@H]1CN(C)Cc1ccc(C(=O)Nc2ccccc2N)cc1	n	n	x	n	x	x	x	x
C[C@@H]1CCCCO[C@H](CN(C)S(=O)(=O)c2ccc(Cl)cc2)[C@@H](C)CN([C@H](C)CO)C(=O)c2cc(NC(=O)c3ccccc3)ccc2O1	n	n	n	n	x	x	x	x
CC(C)CC#Cc1cnc2c(c1)C(=O)N([C@H](C)CO)C[C@@H](C)[C@H](CN(C)Cc1ccccc1F)O2	n	u	n	n	106	n	n	76
CN1CCN(C(=O)[C@H]2[C@H](CO)[C@H]3Cn4c(cccc4=O)[C@@H]2N3Cc2ccncc2)CC1	x	+	x	n	n	n	n	n
CN(C)CC(=O)N1CCCCN2[C@H](CO)[C@@H](c3ccc(-c4cccnc4)cc3)[C@@H]2C1	n	101	x	n	n	n	n	n
COc1ccc2c3c(n(C)c2c1)[C@@H](CO)N(Cc1cccnc1)CC31CCN(C(=O)NC(C)C)CC1	n	x	x	n	x	x	x	x
CCC(=O)N1CCCCN2[C@@H](CO)[C@H](c3ccc(-c4cccnc4)cc3)[C@@H]2C1	n	100	x	n	96	n	n	29
Cn1c(=O)c2[nH]c(-c3ccc(Cl)cc3)c(O)c2n(C)c1=O	x	x	n	x	x	x	x	x
O=C(C1CCC1)N1CC[C@@H]2[C@@H](CO)Nc3ccc(-c4cccc(F)c4)cc3[C@@H]21	n	n	x	n	x	x	x	x
COc1cc2c(cc1NC(=O)CCOc1ccc(C)cc1)oc1ccccc12	x	x	n	x	x	x	x	x
O=C(c1ccccc1)N1CC[C@@H]2[C@@H](CO)Nc3ccc(C#Cc4ccccc4F)cc3[C@@H]21	n	101	x	n	106	n	n	96
CCn1c(SCC(=O)Nc2c(Cl)cc(Cl)cc2Cl)nnc1-c1ccc(OC)cc1	x	x	n	x	x	x	x	x
COc1ccccc1-c1ccc2c(c1)O[C@@H](CN(C)S(=O)(=O)c1ccc(C)cc1)[C@H](C)CN([C@H](C)CO)S2(=O)=O	-84	127	n	n	105	103	n	45
O=C(Nc1ccc(F)cc1)N1CCCCN2[C@@H](CO)[C@H](c3ccc(-c4cccc(F)c4)cc3)[C@@H]2C1	n	106	x	n	95	n	120	103
Cc1ccnc(NS(=O)(=O)c2ccc(NC(=O)c3csc4c3CCCC4)cc2)n1	x	x	n	x	x	x	x	x
SMILES	Pf Dd2 growth	T cruzi growth-1	IDH1 mut inh	KDM4C inh	T cruzi growth-2	T cruzi growth-3	NIH3T3 tox	NIH3T3 tox 2
COc1ccc(-c2nc(C#N)c(NCCN3CCOCC3)o2)cc1	x	x	n	x	x	x	x	x
CCc1csc(N2[C@@H](C#N)[C@H](c3ccc(-c4ccc(F)cc4)cc3)[C@@H]2CO)n1	n	105.5	x	n	101.7	n	n	n
CC(C)n1c2ccccc2c2nnc(SCC(=O)N3c4ccccc4Sc4ccccc43)nc21	x	x	n	x	x	x	x	x
Cc1c(NC(=O)COc2cc(Cl)c(Cl)cc2Cl)cccc1-c1nc2ccccc2o1	x	x	n	x	x	x	x	x
CCCNC(=O)N(C)C[C@@H]1Oc2cc(C#Cc3cccc(F)c3)ccc2S(=O)(=O)N([C@@H](C)CO)C[C@H]1C	n	108.0	n	n	99.9	n	53.8	66.9
COc1ccccc1C#Cc1ccc2c(c1)[C@H]1[C@H](CCN1C(=O)c1ccccc1)[C@H](CO)N2	n	100	x	n	106	n	n	83
C[C@H]1CN([C@@H](C)CO)S(=O)(=O)c2ccc(C#Cc3ccc(F)cc3)cc2O[C@H]1CN(C)S(C)(=O)=O	n	118	n	n	105	n	n	n
C[C@@H]1CCCCO[C@@H](CN(C)C(=O)Nc2cccc3ccccc23)[C@H](C)CN([C@H](C)CO)C(=O)c2cc(NC(=O)Cc3ccccc3)ccc2O1	-86.6	98.2	n	n	101.9	108.5	n	n
C[C@H](O)C#Cc1ccc2c(c1)O[C@H](CN(C)Cc1ccncc1)[C@@H](C)CN([C@@H](C)CO)S2(=O)=O	n	n	x	n	x	x	x	x
C=C1CC[C@H]2C(=C)CC[C@@]3(O)C(=C)C(=O)O[C@@H]3[C@@H]12	x	x	n	x	x	x	x	x
C[C@@H]1CN([C@@H](C)CO)S(=O)(=O)c2ccc(-c3ccc(F)cc3)cc2O[C@@H]1CN(C)Cc1cccc(F)c1	n	n	n	n	x	x	x	x
C[C@@H]1CCCCO[C@@H](CN(C)S(C)(=O)=O)[C@@H](C)CN([C@H](C)CO)C(=O)c2cc(N(C)C)ccc2O1	n	101!	x	n	n	n	n	n
Cc1ccccc1-c1ccc([C@@H]2[C@H]3CN(C(=O)Nc4ccc(F)cc4)CCCCN3[C@H]2CO)cc1	n	107.0	x	n	n	104.8	u	106.1
CN1C(=O)c2cc(NC(=O)c3cnccn3)ccc2OC[C@H]2O[C@@H](CC(=O)N[C@@H]3CCN(Cc4ccccc4)C3)CC[C@H]21	n	107	x	n	97	n	n	n
